The nature of data set [1]: Cytotoxicity against African green monkey Vero cells infected with ZIKV MR766 pretreated with virus for 1 hr followed by infection of cells with compound treated-virus for 30 hrs by MTS assay. The class given is toxicity, cell-based. Particulars: chlorocebus sabaeus. The essentials:
(§1)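 MTS viability assay. Cells were treated under the same conditions as the antiviral assays. Absorbance was expressed as % of medium-only cells, and CC50 was derived from the curve. Seeding densities were 1.2 × 10^4/well for Vero, 1.3 × 10^4/well for A549 and 1.6 × 10^4/well for Huh7. DMEM with 2% FBS.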
Background: Tetrazolium assays rely on reduction of a dye to a coloured formazan, in cell work by metabolically active cells.

The test system of data set [2] is Zika virus. The experiment in a line: Antiviral activity against ZIKV MR766 infected in African green monkey Vero cells assessed as titer reduction in viral progeny production at 15 uM treated for 2 hrs followed by virus removal and subsequent addition of medium containing compound measured after 48 hrs by plaque reduction assay. The class given is functional, organism-based. The note with it: time 50.0 hrs. In short, it runs like this: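 Vero cells seeded 6.5 × 10^4/well, exposed in duplicate for 2 h at 37 °C to virus (MOI 0.1) mixed with compound at 5 or 15 μM. After three washes, medium containing compound was added for 48 h. Supernatants were clarified and titred on Vero by focus reduction (USUV, FFU/ml) or plaque assay (ZIKV, PFU/ml). DMSO-matched infected controls; mean of three experiments.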
For orientation: Plaque reduction counts the foci of infection that form in a cell layer.

Data set [3] concerns Zika virus. As to the kind of experiment: Antiviral activity against ZIKV MR766 infected in African green monkey Vero cells assessed as viral growth inhibition at 11 to 100 uM pretreated with virus for 1 hr followed by infection of cells with compound treated-virus for 30 hrs by focus reduction assay relative to control. Particulars: dose 11-100 µM, time 31 hrs. The class given is functional. In short, it runs like this: (§2)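 Virus (MOI 0.02) preincubated with compound 1 h at 37 °C, then mixture put on Vero cells (1.2 × 10^4/well, seeded the day before) in DMEM with 2% FBS for 30 h (ZIKV) or 20 h (USUV) at 37 °C. Fixed in cold acetone-methanol, foci immunostained with anti-flavivirus E 4G2 antibody and counted. % infection is relative to DMSO-treated wells. Screen used 100, 33 and 11 μM.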

Data set [4] relates to Usutu virus. The experiment in a line: Antiviral activity against USUV 3345 isolate Arb276 infected in African green monkey Vero cells assessed as viral growth inhibition at 0.13 to 100 uM pretreated with cells 2 hrs prior to viral infection by time of addition assay. The class given is functional, organism-based. The note with it: dose 0.13-100 µM. The essentials:
(§3)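 Time-of-addition assay in Vero. Serial dilutions (100 to 0.13 μM) were added to cells 24 h or 2 h before infection, during the 2 h infection, or post-infection for 24 h (USUV) or 30 h (ZIKV). Cells were fixed in cold acetone-methanol (50:50) and infected cells detected by indirect immunostaining. EC50/EC90 came from variable-slope sigmoidal fits; mean of three independent experiments.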

The subject of data set [5] is Zika virus. The experiment in a line: Antiviral activity against ZIKV MR766 infected in African green monkey Vero cells assessed as viral growth inhibition at 0.13 to 100 uM treated immediately after viral infection for 2 hrs by time of addition assay. The class given is functional, organism-based. The note with it: dose 0.13-100 µM, in the assay text read “during viral infection” for “immediately after viral infection”. In short, it runs like this: as §3

Data set [6] is described as follows: Selectivity ratio of EC50 for antiviral activity against ZIKV MR766 infected in African green monkey Vero cells pretreated with cells 24 hrs prior to viral infection to EC50 for antiviral activity against ZIKV MR766 infected in African green monkey Vero cells treated immediately after viral infection for 30 hrs. It is filed as functional, Zika virus. In short, it runs like this: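 Time of addition: serial dilutions (100 to 0.13 μM) put on cells either 24 h before infection or after infection for 30 h (ZIKV). Infected cells fixed in acetone-methanol and immunostained. EC50 computed for each treatment condition by sigmoidal fit; the ratio compares the two EC50s.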

The test system of data set [7] is Usutu virus. The experiment in a line: Antiviral activity against USUV 3345 isolate Arb276 infected in African green monkey Vero cells assessed as viral growth inhibition at 11 to 100 uM pretreated with virus for 1 hr followed by infection of cells with compound treated-virus for 20 hrs by focus reduction assay relative to control. The class given is functional. The note with it: dose 11-100 µM, time 21 hrs. In short, it runs like this: as §2

Data set [8] can be described thus: Aqueous solubility in deionized water containing 1.38% DMSO. It is filed as physicochemical.
Data set [9] in a line: Selectivity index, ratio of CC50 for African green monkey Vero cells infected with USUV 3345 isolate Arb276 to EC50 for USUV 3345 isolate Arb276 infected in African green monkey Vero cells. The class given is toxicity, cell-based. The note with it: read-out: Ratio CC50/EC50.
The nature of data set [10]: Cytotoxicity against human A549 cells infected with USUV 3345 isolate Arb276 pretreated with virus for 1 hr followed by infection of cells with compound treated-virus for 20 hrs by MTS assay. It is filed as toxicity, cell-based. The essentials:
as §1

The nature of data set [11]: Selectivity index, ratio of CC50 for African green monkey Vero cells infected with ZIKV MR766 to EC50 for ZIKV MR766 infected in African green monkey Vero cells. It is filed as toxicity, cell-based. Particulars: read-out: Ratio CC50/EC50.
Data set [12] deals with Usutu virus. As to the kind of experiment: Antiviral activity against USUV 3345 isolate Arb276 infected in human Huh-7 cells assessed as reduction in viral replication pretreated with virus for 1 hr followed by infection of cells with compound treated-virus for 20 hrs by focus reduction assay. The class given is functional, organism-based. The note with it: Usutu virus, 3345, Huh-7; for EC90: time 21 hrs. In short, it runs like this: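 Dose-response: serial dilutions (100 to 0.13 μM) preincubated 1 h at 37 °C with virus (MOI 0.02), then added to cells for 20 h (USUV) or 30 h (ZIKV) in 2% FBS DMEM. Cells per well: Vero 1.2 × 10^4, A549 1.3 × 10^4, Huh7 1.6 × 10^4. Foci immunostained and counted. EC50/EC90 fitted by variable-slope sigmoidal curve, mean of three independent experiments.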

A short description of data set [13]: Cytotoxicity against human Huh-7 cells infected with ZIKV MR766 pretreated with virus for 1 hr followed by infection of cells with compound treated-virus for 30 hrs by MTS assay. The class given is toxicity, cell-based. The essentials: as §1
Data set [14] can be described thus: Solubility in DMSO at 25 degreeC. The class given is physicochemical.
Data set [15] is described as follows: Solubility in i-propanol at 25 degreeC. The class given is physicochemical.
A short description of data set [16]: Cytotoxicity against human A549 cells infected with ZIKV MR766 pretreated with virus for 1 hr followed by infection of cells with compound treated-virus for 30 hrs by MTS assay. The class given is toxicity, cell-based. The essentials: as §1
The test system of data set [17] is Usutu virus. The experiment in a line: Antiviral activity against USUV 3345 isolate Arb276 infected in African green monkey Vero cells assessed as reduction in viral replication pretreated with virus for 1 hr followed by infection of cells with compound treated-virus for 20 hrs by focus reduction assay. Particulars: Usutu virus, 3345, Vero; for EC90: time 21 hrs. It is filed as functional, organism-based.

Data set [18] has as its system Usutu virus. As to the kind of experiment: Antiviral activity against USUV 3345 isolate Arb276 infected in African green monkey Vero cells assessed as viral growth inhibition at 0.13 to 100 uM treated immediately after viral infection for 24 hrs by time of addition assay. Particulars: dose 0.13-100 µM. It is filed as functional, organism-based. In short, it runs like this: as §3

The test system of data set [19] is Zika virus. The experiment in a line: Antiviral activity against ZIKV MR766 infected in African green monkey Vero cells assessed as viral growth inhibition at 0.13 to 100 uM pretreated with cells 24 hrs prior to viral infection by time of addition assay. The class given is functional, organism-based. The note with it: dose 0.13-100 µM. The essentials: as §3
Data set [20] concerns Usutu virus. The experiment in a line: Antiviral activity against USUV 3345 isolate Arb276 infected in African green monkey Vero cells assessed as viral growth inhibition at 0.13 to 100 uM treated immediately after viral infection for 2 hrs by time of addition assay. It is filed as functional, organism-based. Particulars: dose 0.13-100 µM, in the assay text read “during viral infection” for “immediately after viral infection”. In short, it runs like this:
as §3

Values after ≈ are worked out from the molar mass of the structure shown. Active and inactive are the calls of the source. The rule behind the calls is not given here. Where only a bound is given, the exact number is not on record here.

Broadly, the CC50 is the concentration that lowers cell viability or growth by half. As a reminder, the solubility is the dissolved amount per volume that the medium holds. As usually defined, the EC50 is the concentration that produces a half-maximal response. Broadly, the EC90 is the concentration at which the effect reaches the 90% level.

For `O=C1[C@@H]2CCCN2[C@@H](c2ccc([C@H]3C[C@@H](O)[C@@H](CO)O3)cc2)N1c1ccc([N+](=O)[O-])cc1`, the CC50 at 31 h in data set [1], in data set [13] and in data set [16] was above 500 µM throughout. Besides, the result in [2], in data set [18] and in data set [19] was Active. The “inhibition (INH)” value in data set [3] and in [7] was 100% each time. Further, the outcome in data set [4], in data set [5] and in [20] was inactive. Further, in data set [6], the “Ratio EC50” value was found to be 5. Besides, the solubility is above 947 µg/mL in data set [8], 96000 µg/mL (≈ 218 mM) in data set [14] and 7320 µg/mL (≈ 16.7 mM) in data set [15]. In addition, the results for the selectivity ratio in [9] and in data set [11] were above 198 and above 63, respectively. Also, in [10], the CC50 at 21 h is above 500 µM. The EC50 in data set [12] turned out to be 3.91 µM; in data set [17], 2.53 µM. Besides, the EC90 in data set [12] stood at 5.77 µM; in [17], 3.89 µM.

`O=C1C[C@H](c2ccc([C@H]3N(c4ccc([N+](=O)[O-])cc4)C(=O)[C@@H]4CCCN43)cc2)O[C@@H]1CO`: the CC50 at 31 h in data set [1], in data set [13] and in data set [16] was above 500 µM each time. In addition, the outcome in data set [2], in [18] and in [19] was Active. Besides, the “inhibition (INH)” value in data set [3] and in [7] was 100% in each case. Moreover, the result in data set [4], in data set [5] and in data set [20] was inactive. Also, the “Ratio EC50” value in [6] stood at 5. The solubility in data set [8] is above 897 µg/mL; in data set [14], 130000 µg/mL (≈ 297 mM); in data set [15], 8570 µg/mL (≈ 19.6 mM). The values for the selectivity ratio in data set [9] and in data set [11] were above 181 and above 51, respectively. Further, in data set [10], the CC50 at 21 h was above 500 µM. Also, the EC50 in data set [12] is 4 µM; in data set [17] it was 2.76 µM. Besides, the EC90 amounted to 6.28 µM in data set [12] and 4.34 µM in data set [17].

(Values after ChEMBL document CHEMBL5325402, “Exploration of novel hexahydropyrrolo[1,2-e]imidazol-1-one derivatives as antiviral agents against ZIKV and USUV” (Eur J Med Chem, 2023).)
